# Source: PubChem (several laboratories)
# Yeast life ext = extends the lifespan of yeast | S. cerevisiae growth with nicotinamide, OD615; deaD strain in restrictive glucose medium | inhibition of the nicotinamide effect, % at 10 µM | hit rate 0.68% among 130,000 | AID 775;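 active = inhibition above a set limit, placed 3 SD over the median of all compounds, cut at about 26% in these data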
#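 Assay system: engineered S. cerevisiae DeaD replicative-lifespan strain, galactose-grown log-phase cells; medium: restrictive CSMM-D dextrose medium; also added: nicotinamide, 1.5 mM, co-present with compound; schedule: 48 h compound exposure at 30 °C, humidified; detection: absorbance at 615 nm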
# TNAP act hiacc = increases human TNAP activity under high phosphate acceptor concentration. P05186. purified TNAP, CDP-star luminescence, 1 M DEA, 30 min; hits give high values; 0 = EDTA background, 1 = DMSO-only activity. activation factor at 20 µM. 200,000 tested, under 10 active;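 active = activation factor at least 2 at 20 µM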
# Target sequence (P05186 whole entry, looked up): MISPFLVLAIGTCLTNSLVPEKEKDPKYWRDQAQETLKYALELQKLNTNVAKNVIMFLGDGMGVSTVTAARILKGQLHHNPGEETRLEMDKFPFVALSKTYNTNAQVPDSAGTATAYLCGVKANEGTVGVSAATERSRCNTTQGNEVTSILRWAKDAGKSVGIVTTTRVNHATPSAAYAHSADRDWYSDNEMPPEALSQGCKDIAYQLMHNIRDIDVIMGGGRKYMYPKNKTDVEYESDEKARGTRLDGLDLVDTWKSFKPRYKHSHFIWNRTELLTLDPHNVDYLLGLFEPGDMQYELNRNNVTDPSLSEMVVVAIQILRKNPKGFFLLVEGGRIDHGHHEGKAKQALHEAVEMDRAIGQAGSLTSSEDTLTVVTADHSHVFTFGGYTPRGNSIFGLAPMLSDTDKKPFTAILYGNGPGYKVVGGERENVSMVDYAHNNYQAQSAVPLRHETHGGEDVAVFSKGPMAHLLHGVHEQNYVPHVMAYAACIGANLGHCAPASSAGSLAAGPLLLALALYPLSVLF
#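 Control set: EDTA negative control, DMSO positive control / Assay system: human TNAP / Quantity: TNAP 1/800 final / Evaluation: TNAP activation factor scaled between EDTA and DMSO control wells / Measured by: luminescent substrate turnover signal / Compound dosing: one dose, 20 µM / Times: 30 min enzyme reaction at room temperature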
# RAM network inh = yeast RAM network inhibition. S. cerevisiae dse1pr::URA3 reporter, 5-FOA growth OD615, 2 d; analog-sensitive cbk1-as2 kinase mutant strain. hit rate 1.8% among 190,000. AID 868. inhibition, % at 50 µM;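 active = inhibition above a set limit, 3 SD over mean compound inhibition, cut at about 8.4% in these data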;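 also: inhibition rescues growth on 5-FOA so higher OD means more RAM inhibition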
# BB579 growth dn = yeast BB579 growth reduction in restrictive medium. AID 804. hit rate 0.51% among 140,000. S. cerevisiae BB579 growth, OD615, 48 h. inhibition, % at 10 µM;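 active = inhibition above a set limit, 3 SD over the mean compound inhibition, cut at about 44% in these data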
#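 Assay system: S. cerevisiae DeaD strain BB579 yeast. Medium: CSMM-D restrictive synthetic medium containing dextrose (glucose). Times: 4 h cell preincubation, 48 h compound exposure, 30 °C humidified. Signal: OD615 turbidity measurement. Benchmarks: positive control amphotericin B 10 µg/mL.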
# TNAP inh noacc = blocks human TNAP activity with no phosphate acceptor present. purified TNAP, CDP-star luminescence, 30 min. inhibition, % at 20 µM. hit rate 0.26% among 200,000. AID 1012;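 active = tissue-nonspecific alkaline phosphatase inhibition above about 50% at 20 µM in the single-dose screen, limit read from the data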
# TNAP inh hi DEA = TNAP (human) inhibition, high acceptor | P05186 | purified TNAP, CDP-star luminescence, 1 M DEA | inhibition, % at 20 µM | hit rate 0.03% among 200,000;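 active = over 50% inhibition of tissue-nonspecific alkaline phosphatase at 20 µM in the single-dose screen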
# A number is an active result; 0 = inactive; - = no result given. Shown are actives, neighbours in structure and some others; about 2.8% of the full set was active somewhere.
SMILES,Yeast life ext,TNAP act hiacc,RAM network inh,BB579 growth dn,TNAP inh noacc,TNAP inh hi DEA
CCCCNc1oc(-c2cccs2)nc1S(=O)(=O)c1ccccc1,0,0,9.5,0,0,0
COc1nc(OC)nc(N2CCC(C(=O)NC3CC3)CC2)n1,-,0,0,-,0,0
Fc1ccc(-c2nc3ccccc3c3nc4ccccc4n23)cc1,0,0,0,0,0,0
NNC(=O)c1ccc(COc2ccc3c(c2)CCC3)o1,0,0,0,91,0,0
COc1ccc(-c2noc(CN(C)C(=O)Nc3ccccc3)n2)cc1,-,0,0,-,0,0
Cc1ccc(C2C(/C=C3/SC(=S)NC3=O)=C(c3cccs3)Oc3ccccc32)cc1 (stereo unspecified),0,0,10.2,0,0,0
N#Cc1ccc(-c2ccc(OCC(=O)NCCc3ccccc3)cc2)cc1,45.6,0,0,0,0,0
CCOc1ccc2nc(NCCCNS(=O)(=O)c3ccc(F)cc3)c(C#N)cc2c1,-,-,0,0,-,-
CCc1ccccc1NC(=O)/C(C#N)=C\c1ccc(Sc2ccccc2)o1,0,0,0,0,0,0
CCSc1nc(-c2ccc(OC)cc2)ccc1C#N,0,0,8.7,0,0,0
CC(C)Cc1nnc(NS(=O)(=O)c2ccc(Cl)cc2)s1,26,0,0,0,0,0
COCCCNC(=S)NCCCNc1nc2cc(C)cc(C)c2cc1C#N,-,0,0,-,0,0
COc1ccc(S(=O)(=O)N(C)C)cc1NC(=O)CSc1nnc(-c2cccnc2)o1,-,0,0,-,0,0
Cc1cc(NC(=O)CSc2nc3cc(C(=O)NCCCOC(C)C)ccc3c(=O)n2Cc2ccco2)no1,-,0,0,-,0,0
CCOC(=O)C(=O)Nc1nnc(SCc2ccc(F)cc2)s1,35,0,0,0,0,0
CCOC(=O)C1=C(N)OC2=C(C(=O)CCC2)C1c1sccc1C (stereo unspecified),47.4,0,0,0,0,0
CCCN(CC(=O)Nc1ccccc1C)C(=O)/C=C/c1cccs1,0,0,0,0,0,0
CCCCNc1c2c3c(cccc3n(C)c1=O)C(=O)c1ccccc1-2,0,0,9.2,0,0,0
COc1ccc2c(c1)C(C)CC(C)(C)N2C(=O)NC1CCCCC1 (stereo unspecified),27.0,0,0,0,0,0
CCCCc1ccc(NS(=O)(=O)c2cccs2)cc1,0,0,0,58,0,0
COCCOC(=O)/C(=C/c1ccc(OC(=O)c2ccccc2)cc1)C(C)=O,39,0,0,0,0,0
Cc1nn(C)c(C)c1/C=C1/SC(=S)NC1=O,0,0,0,0,0,0
CCOC(=O)c1cc(NC(=O)c2ccc(OC)cc2)c(=O)oc1-c1ccccc1,0,0,11.4,0,0,0
COc1ccc(/C=C(/NC(=O)c2ccc(OC)cc2)C(=O)NCCc2c[nH]c3ccccc23)cc1,0,0,8.5,0,0,0
CC(C)CNC(=O)c1cccc(NC(=O)C(C)C)c1,-,0,0,-,0,0
SMILES,Yeast life ext,TNAP act hiacc,RAM network inh,BB579 growth dn,TNAP inh noacc,TNAP inh hi DEA
Cc1nc2ncnn2c(C)c1Cc1cccc(C(F)(F)F)c1,-,0,0,-,0,0
CCN(Cc1ccccc1)C(c1ccc(C(F)(F)F)cc1)c1nnnn1C(C)(C)C (stereo unspecified),-,-,11.4,0,-,-
CCOC(=O)c1c(/N=C/c2cc(OC)cc([N+](=O)[O-])c2O)sc(C)c1C,0,0,9.5,0,0,0
CCC(C)NC(=O)c1ccccc1NC(=O)C1COc2ccccc2O1 (stereo unspecified),-,0,8.8,-,0,0
O=C(OCc1cccc(F)c1)c1ccc2c(c1)-c1ccccc1C2=O,0,0,0,0,0,0
Cc1ccc(-n2c(-c3cccnc3)n[nH]c2=S)c(C)c1,0,0,0,0,0,0
Cc1ccc(S(=O)(=O)N2CCC(=O)N(C(CO)C(C)C)CC2)cc1 (stereo unspecified),0,0,0,0,0,0
CC1=NN(c2nc(-c3ccccc3)cs2)C(=O)C1N=Nc1ccccc1 (stereo unspecified),-,0,0,-,0,0
N#Cc1ccsc1NC(=O)COC(=O)c1cc2ccccc2cc1O,0,0,0,0,0,0
CCOC(=O)c1cc(CC)sc1NC(=O)c1cc(OCC)c(OCC)c(OCC)c1,0,0,10.3,0,0,0
COc1ccc(N(CC(=O)Nc2ccccc2C(N)=O)S(=O)(=O)c2ccc(C)c([N+](=O)[O-])c2)cc1,-,0,10,-,0,0
